Reference: ChEMBL document CHEMBL3421622, “New organochalcogen multitarget drug: synthesis and antioxidant and antitumoral activities of chalcogenozidovudine derivatives” (J Med Chem, 2015)
Active and inactive are the calls of the source. The calls are words filed in the database; no cut-off is given here.

Assays:
Brain = assay: Antioxidant activity in Wistar rat brain assessed as inhibition of TBARS formation at 200 uM after 60 mins by spectrophotometric method relative to control; format: functional
In short: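 Adult male Wistar rat brain (250−350 g) homogenized 1:10 w/v in 10 mM Tris-HCl pH 7.4 and spun at 2000 rpm for 10 min; low-speed supernatant (S1) used. Blank lacked Fe. TBARS read at 532 nm against MDA standard. Three experiments.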

[1] = Antioxidant activity assessed as thiol peroxidase-like activity assessed as time required to oxidize 50% of benzenethiol during reduction of hydrogen peroxide measured for 180 secs by UV spectroscopic analysis; conditions: 0.05 h
Liver [2] = assay: Toxicity in rat liver assessed as change in AST release relative to control; format: tissue-based
5637 [3] = assay: Induction of apoptosis in human 5637 cells assessed as early and late apoptotic cells at 100 uM after 48 hrs by annexin V-PE/7-AAD staining-based flow cytometric analysis (reference value: 7.36%); format: functional
Liver [4] = assay: Toxicity in rat liver slices assessed as change in ALT release relative to control; conditions: in vitro
5637 [5] = assay: Induction of apoptosis in human 5637 cells assessed as ratio of Bax mRNA to Bcl2 mRNA level at 100 uM after 48 hrs by real-time PCR analysis (reference value: 0.08 to 0.13); format: functional
In short: (§1)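 5637 cells seeded at 2 × 10^5 per well and grown 24 h. Treated with 50 or 100 μM for 48 h, washed in PBS, RNA extracted. Bax, Bcl-2, caspase-9 and survivin mRNA measured by real-time PCR; Bax:Bcl-2 ratio derived. Experiments in triplicate.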

5637 [6] = assay: Upregulation of caspase-9 mRNA expression in human 5637 cells at 100 uM after 48 hrs by real-time PCR analysis relative to control; format: functional, cell-based; in short: as §1
Liver [7] = assay: Toxicity in rat liver assessed as effect on cell viability at 50 to 200 uM after 2 hrs by MTT reduction assay relative to control
In short: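 Liver slices from healthy adult rats preincubated 10 min in Krebs Ringer pH 7.4. Compound added to 200, 100 or 50 μM final for 2 h at 37 °C. MTT (5 mg/mL) added for 30 min at 37 °C, formazan dissolved in DMSO, absorbance read at 570 and 700 nm. Expressed as % of untreated; three experiments.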

5637 [8] = assay: Downregulation of Bcl2 mRNA expression in human 5637 cells at 100 uM after 48 hrs by real-time PCR analysis relative to control; format: functional, cell-based; in short: as §1
5637 [9] = assay: Downregulation of survivin mRNA expression in human 5637 cells at 100 uM after 48 hrs by real-time PCR analysis relative to control; format: functional, cell-based; in short: as §1
5637 [10] = assay: Cytotoxicity against human 5637 cells assessed as growth inhibition after 48 hrs by MTT assay; format: functional, cell-based; conditions: Homo sapiens, 5637, 48 h
In short: (§2)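 5637 cells in log phase, seeded at 2 × 10^4 per well and grown 24 h. Exposed for 24, 48 or 72 h to 200−12.5 μM in DMSO (final ≤0.25%, vehicle group included). MTT added for 3 h, formazan dissolved in DMSO, read at 492 nm. Growth inhibition = [1 − Abs treated/Abs control] × 100%. […] Three independent experiments.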

5637 [11] = assay: Cytotoxicity against human 5637 cells assessed as growth inhibition at 100 to 200 uM after 48 hrs by MTT assay relative to control; format: functional
In short: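 5637 bladder carcinoma cells in DMEM with 10% FBS, seeded 2 × 10^4/well, grown 24 h at 37 °C, 5% CO2. Exposed to 200–12.5 μM from DMSO stocks (final DMSO ≤0.25%, solvent control) for 48 h. MTT added for 3 h, formazan dissolved in DMSO, read at 492 nm. Growth inhibition = [1 − Abs treated/Abs control] × 100%. Three independent experiments.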

5637 [12] = assay: Induction of apoptosis in human 5637 cells assessed as DNA fragmentation at 50 to 100 uM after 48 hrs by TUNEL assay relative to control; format: functional, cell-based
In short: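 5637 cells treated 48 h, then collected and fixed. TdT-mediated BrdU labelling of fragmented DNA, detected with TMR-anti-BrdU after 30 min staining in the dark at room temperature. TUNEL-positive cells counted by flow cytometry.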

5637 [13] = assay: Induction of apoptosis in human 5637 cells assessed as ratio of Bax mRNA to Bcl2 mRNA level at 50 uM after 48 hrs by real-time PCR analysis (reference value: 0.08 to 0.13); format: functional; in short: as §1
5637 [14] = assay: Induction of apoptosis in human 5637 cells at 50 uM after 48 hrs by annexin V-PE/7-AAD staining-based flow cytometric analysis (reference value: 7.36%); format: functional
[15] = Antioxidant activity assessed as thiol peroxidase-like activity assessed as time required to oxidize 50% of benzenethiol during reduction of hydrogen peroxide measured for 180 secs by UV spectroscopic analysis relative to control; conditions: 0.05 h
5637 [16] = assay: Cytotoxicity against human 5637 cells assessed as growth inhibition at 50 uM after 48 hrs by MTT assay relative to control; format: functional; conditions: Homo sapiens, 5637, 48 h; read-out: GI; in short: as §2
5637 [17] = assay: Cytotoxicity against human 5637 cells assessed as dead cells at 100 uM after 48 hrs by calcein/ethidium bromide staining-based fluorescence microscopic analysis relative to control; format: functional, cell-based
In short: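 5637 bladder carcinoma cells (DMEM, 10% FBS) seeded at 2 × 10^4 per well and grown 24 h. Exposed to 100 or 50 μM compound for 48 h. Washed, then stained with calcein (live, green) and ethidium homodimer (dead, red). Scored by multicolor fluorescence microscopy.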

5637 [18] = assay: Cytotoxicity against human 5637 cells assessed as growth inhibition at 12.5 to 200 uM after 48 hrs by MTT assay relative to control; format: functional; in short: as §2

Row | SMILES | inhibition at 200 µM (Brain; 1 h) [%] | t50 [1] [min] | Activity (Liver [2]) | Activity 5637 [3] [%] | Activity (Liver [4]) | inhibition (Brain) | Ratio 5637 [5] | Activity 5637 [6] | Activity (Liver [7]) | Activity 5637 [8] | Activity 5637 [9] | IC50 5637 [10] [µM] | growth inhibition (GI) 5637 [11] [%] | Activity 5637 [12] | Ratio 5637 [13] | Activity 5637 [14] [%] | fold change (FC) [15] | inhibition of growth at 50 µM 5637 [16] [%] | Activity 5637 [17] | growth inhibition (GI) 5637 [18] [%]
1 | Cc1cn([C@H]2C[C@H](N=[N+]=[N-])[C@@H](C[Se]c3cccc4ccccc34)O2)c(=O)[nH]c1=O | 80 | 66.3 | – | – | – | – | – | – | – | – | – | – | – | – | – | – | – | – | – | –
2 | Cc1cn([C@H]2C[C@H](N=[N+]=[N-])[C@@H](C[Se]c3ccccc3)O2)c(=O)[nH]c1=O | – | 56.4 | Non-toxic | 90.74 | Non-toxic | Active | 10.6 | Active | Non-toxic | Active | Active | 78.9 | >50 | Active | 1.45 | – | – | – | – | –
3 | Cc1cn([C@H]2C[C@H](N=[N+]=[N-])[C@@H](C[Se]c3ccc(Cl)cc3)O2)c(=O)[nH]c1=O | – | 15.2 | Non-toxic | 92.8 | Non-toxic | Active | 4.8 | Active | Non-toxic | Active | Active | 40.4 | – | Active | 0.9 | 71.12 | 4 | 50 | Active | –
4 | Cc1cn([C@H]2C[C@H](N=[N+]=[N-])[C@@H](CO)O2)c(=O)[nH]c1=O [ZIDOVUDINE] | – | 66.5 | Non-toxic | – | Non-toxic | – | – | – | – | Active | – | 7 | – | inactive | – | 7.74 | – | 50 | inactive | >50
5 | Cc1ccc([Se]C[C@H]2O[C@@H](n3cc(C)c(=O)[nH]c3=O)C[C@@H]2N=[N+]=[N-])cc1 | – | 22.5 | Non-toxic | 89.6 | Non-toxic | Active | 19.4 | Active | Non-toxic | Active | Active | 51.6 | – | Active | 0.5 | – | 4 | 50 | – | –
6 | Cc1cc(C)c([Se]C[C@H]2O[C@@H](n3cc(C)c(=O)[nH]c3=O)C[C@@H]2N=[N+]=[N-])c(C)c1 | – | 97.5 | – | – | – | Active | – | – | – | – | – | – | – | – | – | – | – | – | – | –
